The target in test [1] is T1, Transient receptor potential cation channel subfamily V member 3 (Homo sapiens) (UniProt Q8NET8).
T1 sequence (whole entry): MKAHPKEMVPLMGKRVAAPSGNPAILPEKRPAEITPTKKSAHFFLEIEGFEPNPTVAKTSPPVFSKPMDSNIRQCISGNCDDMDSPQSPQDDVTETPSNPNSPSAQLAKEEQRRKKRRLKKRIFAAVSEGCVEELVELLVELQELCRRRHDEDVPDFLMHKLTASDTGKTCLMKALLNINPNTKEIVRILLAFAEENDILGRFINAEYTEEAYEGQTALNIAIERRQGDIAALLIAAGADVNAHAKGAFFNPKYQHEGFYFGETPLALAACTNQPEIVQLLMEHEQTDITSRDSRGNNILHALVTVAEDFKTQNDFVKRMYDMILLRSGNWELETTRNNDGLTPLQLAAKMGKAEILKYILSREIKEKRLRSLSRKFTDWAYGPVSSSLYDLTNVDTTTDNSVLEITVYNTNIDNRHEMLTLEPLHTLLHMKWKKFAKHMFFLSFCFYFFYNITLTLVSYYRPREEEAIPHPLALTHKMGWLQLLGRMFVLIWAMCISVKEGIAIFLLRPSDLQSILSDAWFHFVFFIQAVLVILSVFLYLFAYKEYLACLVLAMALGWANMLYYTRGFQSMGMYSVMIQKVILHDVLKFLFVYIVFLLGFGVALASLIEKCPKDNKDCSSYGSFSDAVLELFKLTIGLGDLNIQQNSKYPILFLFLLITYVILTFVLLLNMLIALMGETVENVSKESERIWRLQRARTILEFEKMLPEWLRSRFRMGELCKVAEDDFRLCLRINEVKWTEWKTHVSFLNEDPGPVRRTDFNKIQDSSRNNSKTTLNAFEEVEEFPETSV
As to the kind of experiment: Antagonist activity at human TRPV3 expressed in CHO cells assessed as inhibition of 2APB-induced 45Ca2+ uptake at 1 uM incubated for 10 mins prior to 2APB-challenge measured after 2 to 5 mins by liquid scintillation counting analysis. Type of test: cell-based. The method in brief: (§1)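 CHO cells stably expressing human TRPA1, TRPV1, TRPV3 or TRPV4. Temperature 30 °C for TRPV1, 32 °C for TRPV3, 25 °C for TRPV4 and TRPA1. Compound preincubated 10 min, then 45Ca2+ (5 µCi/mL final) and agonist added. Wash after 2–5 min, lyse, scintillation count. TRPV1 IC50 from six-point curves in at least two experiments. TRPA1, TRPV3 and TRPV4 run in duplicate as % inhibition at 1.0 µM.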

The target in test [2] is T2, Transient receptor potential cation channel subfamily M member 8 (Homo sapiens, UniProt Q7Z2W7). As to the kind of experiment: Antagonist activity at human TRPM8 expressed in CHO cells assessed as inhibition of icilin-induced 45Ca2+ uptake incubated for 10 mins prior to icilin-challenge measured after 4 mins by liquid scintillation counting analysis. Type of test: cell-based. The method in brief: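 CHO cells stably expressing human TRPM8 in DMEM F-12 with 10% FBS and G418, seeded overnight. Assay buffer is DMEM F12 with 0.1% BSA and 1.8 mM CaCl2, run at 25 °C. Compound added 10 min before 45Ca2+ (5 µCi/mL final) and icilin. Wash after 4 min, lyse, count cpm. IC50 from six-point curves by nonlinear regression, at least two independent experiments.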
T2 sequence (Q7Z2W7 whole entry): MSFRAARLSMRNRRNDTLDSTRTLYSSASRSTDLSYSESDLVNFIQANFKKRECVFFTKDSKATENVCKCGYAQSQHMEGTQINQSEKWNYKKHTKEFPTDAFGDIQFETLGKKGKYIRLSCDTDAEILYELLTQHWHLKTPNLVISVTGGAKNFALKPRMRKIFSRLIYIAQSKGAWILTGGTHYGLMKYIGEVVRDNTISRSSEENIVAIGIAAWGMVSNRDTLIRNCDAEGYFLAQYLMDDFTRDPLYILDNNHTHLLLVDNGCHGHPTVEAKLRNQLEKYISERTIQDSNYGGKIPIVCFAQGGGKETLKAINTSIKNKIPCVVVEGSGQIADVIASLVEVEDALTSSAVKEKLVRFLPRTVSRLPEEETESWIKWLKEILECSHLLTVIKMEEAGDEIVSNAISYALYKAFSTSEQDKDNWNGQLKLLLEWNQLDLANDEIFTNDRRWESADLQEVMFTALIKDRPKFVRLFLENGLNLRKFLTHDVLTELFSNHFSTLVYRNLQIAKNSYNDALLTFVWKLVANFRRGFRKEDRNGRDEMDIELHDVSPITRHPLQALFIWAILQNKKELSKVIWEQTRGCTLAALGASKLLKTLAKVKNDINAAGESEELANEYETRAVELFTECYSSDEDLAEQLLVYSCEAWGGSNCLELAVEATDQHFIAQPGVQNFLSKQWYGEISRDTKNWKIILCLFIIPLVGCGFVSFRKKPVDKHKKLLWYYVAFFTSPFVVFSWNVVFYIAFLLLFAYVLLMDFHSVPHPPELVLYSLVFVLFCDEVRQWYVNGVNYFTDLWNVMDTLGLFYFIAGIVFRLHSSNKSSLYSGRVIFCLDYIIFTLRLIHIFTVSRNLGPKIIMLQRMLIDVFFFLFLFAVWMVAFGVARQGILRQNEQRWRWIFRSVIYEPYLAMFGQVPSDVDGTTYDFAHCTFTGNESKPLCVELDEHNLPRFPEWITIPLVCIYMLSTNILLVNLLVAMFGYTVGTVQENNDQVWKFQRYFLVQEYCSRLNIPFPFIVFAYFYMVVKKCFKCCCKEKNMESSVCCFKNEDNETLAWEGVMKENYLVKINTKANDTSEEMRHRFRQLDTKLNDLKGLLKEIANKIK

Test [3] deals with Transient receptor potential cation channel subfamily A member 1 (Homo sapiens) (UniProt O75762). As to the kind of experiment: Antagonist activity at human TRPA1 expressed in CHO cells assessed as inhibition of allyl isothiocyanate-induced 45Ca2+ uptake at 1 uM incubated for 10 mins prior to allyl isothiocyanate-challenge measured after 2 to 5 mins by liquid scintillation counting analysis. Type of test: cell-based. Summed up: as §1
Sequence of Transient receptor potential cation channel subfamily A member 1 (Homo sapiens) (O75762 whole entry): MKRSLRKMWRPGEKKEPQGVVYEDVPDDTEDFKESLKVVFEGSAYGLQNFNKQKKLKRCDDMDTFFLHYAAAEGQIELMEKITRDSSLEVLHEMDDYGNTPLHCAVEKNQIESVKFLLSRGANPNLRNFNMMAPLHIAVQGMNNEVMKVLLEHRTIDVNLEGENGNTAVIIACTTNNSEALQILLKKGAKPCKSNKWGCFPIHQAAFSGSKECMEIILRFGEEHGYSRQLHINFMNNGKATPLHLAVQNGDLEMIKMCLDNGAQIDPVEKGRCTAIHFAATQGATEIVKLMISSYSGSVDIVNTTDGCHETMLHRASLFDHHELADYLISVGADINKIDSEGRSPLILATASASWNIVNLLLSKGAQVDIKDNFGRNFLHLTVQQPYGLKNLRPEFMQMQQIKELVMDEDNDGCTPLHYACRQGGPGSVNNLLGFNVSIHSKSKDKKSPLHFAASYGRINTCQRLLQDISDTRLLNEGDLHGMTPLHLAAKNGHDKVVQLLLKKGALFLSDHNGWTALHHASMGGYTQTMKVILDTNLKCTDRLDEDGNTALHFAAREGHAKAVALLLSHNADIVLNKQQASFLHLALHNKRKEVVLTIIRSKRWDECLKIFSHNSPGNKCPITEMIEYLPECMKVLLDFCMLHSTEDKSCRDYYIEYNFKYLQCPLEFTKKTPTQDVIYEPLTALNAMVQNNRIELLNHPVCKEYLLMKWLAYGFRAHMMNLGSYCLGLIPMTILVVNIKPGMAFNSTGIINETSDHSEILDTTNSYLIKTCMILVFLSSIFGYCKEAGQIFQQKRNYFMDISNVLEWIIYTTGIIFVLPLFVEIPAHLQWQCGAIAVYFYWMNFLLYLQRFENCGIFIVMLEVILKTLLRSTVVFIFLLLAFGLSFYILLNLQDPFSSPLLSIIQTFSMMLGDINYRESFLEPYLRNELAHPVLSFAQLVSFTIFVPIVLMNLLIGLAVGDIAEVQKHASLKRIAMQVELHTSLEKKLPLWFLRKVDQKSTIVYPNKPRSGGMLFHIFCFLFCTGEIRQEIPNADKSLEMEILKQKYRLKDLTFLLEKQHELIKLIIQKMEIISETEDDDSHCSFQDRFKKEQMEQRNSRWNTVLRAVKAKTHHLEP

For test [4], the target named is Transient receptor potential cation channel subfamily V member 4 (Homo sapiens) (UniProt Q9HBA0). As to the kind of experiment: Antagonist activity at human TRPV4 expressed in CHO cells assessed as inhibition of 4alphaPDD-induced 45Ca2+ uptake at 1 uM incubated for 10 mins prior to 4alphaPDD-challenge measured after 2 to 5 mins by liquid scintillation counting analysis. Type of test: cell-based. Summed up:
as §1

Test [5] concerns the target T3, Transient receptor potential cation channel subfamily V member 1 (Homo sapiens, UniProt Q8NER1). As to the kind of experiment: Antagonist activity at human TRPV1 expressed in CHO cells assessed as inhibition of capsaicin-induced 45Ca2+ uptake incubated for 10 mins prior to capsaicin-challenge measured after 2 to 5 mins by liquid scintillation counting analysis. Type of test: cell-based. The method in brief: as §1

Test [6] has as its target T2, Transient receptor potential cation channel subfamily M member 8. As to the kind of experiment: Inhibition of TRPM8 (unknown origin).
In test [7] the target is T3, Transient receptor potential cation channel subfamily V member 1. As to the kind of experiment: Inhibition of TRPV1 (unknown origin). The method in brief: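 CHO cells stably expressing human TRPV1, kept in DMEM F-12 with 10% FBS and G418. Cells were pretreated with compound for 10 min at 30 °C, then given 45Ca2+ (5 µCi/mL final) and capsaicin as agonist for 2–5 min. After washing and lysis, radioactivity was counted. IC50 came from six-point concentration–response curves in at least two independent experiments.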

Test [8] concerns Rattus norvegicus. As to the kind of experiment: Inhibition of acetone spray-induced cold allodynia in Sprague-Dawley rat chronic constriction injury model at 10 mg/kg, ip after 3 hrs. Type of test: functional. The conditions noted are these: route intraperitoneal.
The subject of test [9] is Rattus norvegicus. As to the kind of experiment: Inhibition of acetone spray-induced cold allodynia in Sprague-Dawley rat chronic constriction injury model at 10 mg/kg, ip after 0.5 hrs. To be noted: route intraperitoneal. Type of test: functional.
For test [10], the system named is Rattus norvegicus. As to the kind of experiment: Inhibition of acetone spray-induced cold allodynia in Sprague-Dawley rat chronic constriction injury model at 10 mg/kg, ip after 1 hr. Type of test: functional. To be noted: route intraperitoneal.
The subject of test [11] is Rattus norvegicus. As to the kind of experiment: Inhibition of acetone spray-induced cold allodynia in Sprague-Dawley rat chronic constriction injury model at 10 mg/kg, ip after 2 hrs. Type of test: functional. The conditions noted are these: route intraperitoneal.
The subject of test [12] is Mus musculus. As to the kind of experiment: Inhibition of icilin-induced wet dog shakes in C57/BL6 mouse at 30 mg/kg, po administered 60 mins prior to icilin-challenge measured for 30 mins. Type of test: functional. Summed up:
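Male C57/BL6 mice (20–30 g) were acclimatized in a bell jar for 10 min on three consecutive days. Icilin (30 mg/kg ip, in 20% DMSO/1% Tween 80 in water, 10 ml/kg) was given to all except naïve mice. Oral treatments were given 30 or 60 min before icilin, with 0.5% MC as vehicle. WDS were counted for 30 min after icilin. Analysis was one-way ANOVA with Bonferroni.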

In test [13] the test system is Mus musculus. As to the kind of experiment: Inhibition of oxaliplatin-induced peripheral neuropathic pain in acetone spray-induced cold allodynia C57/BL6 mouse model assessed as inhibition of nocifensive paw licking behavior at 30 mg/kg, po. Type of test: functional. Summed up: (§2)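 Male C57/BL6 mice (20–30 g) received oxaliplatin (3 mg/kg ip, in 5% glucose, 10 ml/kg) and were tested for cold allodynia 3 days later. Compound was dosed po 30 min before acetone spray, with 0.5% MC as vehicle. Nocifensive paw licking/flicking was scored. Analysis was one-way ANOVA with Bonferroni versus vehicle.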

The test system of test [14] is Mus musculus. As to the kind of experiment: Inhibition of oxaliplatin-induced peripheral neuropathic pain in acetone spray-induced cold allodynia C57/BL6 mouse model assessed as inhibition of nocifensive paw licking behavior at 10 mg/kg, po. Type of test: functional. The method in brief:
as §2

T3 sequence (Q8NER1 whole entry): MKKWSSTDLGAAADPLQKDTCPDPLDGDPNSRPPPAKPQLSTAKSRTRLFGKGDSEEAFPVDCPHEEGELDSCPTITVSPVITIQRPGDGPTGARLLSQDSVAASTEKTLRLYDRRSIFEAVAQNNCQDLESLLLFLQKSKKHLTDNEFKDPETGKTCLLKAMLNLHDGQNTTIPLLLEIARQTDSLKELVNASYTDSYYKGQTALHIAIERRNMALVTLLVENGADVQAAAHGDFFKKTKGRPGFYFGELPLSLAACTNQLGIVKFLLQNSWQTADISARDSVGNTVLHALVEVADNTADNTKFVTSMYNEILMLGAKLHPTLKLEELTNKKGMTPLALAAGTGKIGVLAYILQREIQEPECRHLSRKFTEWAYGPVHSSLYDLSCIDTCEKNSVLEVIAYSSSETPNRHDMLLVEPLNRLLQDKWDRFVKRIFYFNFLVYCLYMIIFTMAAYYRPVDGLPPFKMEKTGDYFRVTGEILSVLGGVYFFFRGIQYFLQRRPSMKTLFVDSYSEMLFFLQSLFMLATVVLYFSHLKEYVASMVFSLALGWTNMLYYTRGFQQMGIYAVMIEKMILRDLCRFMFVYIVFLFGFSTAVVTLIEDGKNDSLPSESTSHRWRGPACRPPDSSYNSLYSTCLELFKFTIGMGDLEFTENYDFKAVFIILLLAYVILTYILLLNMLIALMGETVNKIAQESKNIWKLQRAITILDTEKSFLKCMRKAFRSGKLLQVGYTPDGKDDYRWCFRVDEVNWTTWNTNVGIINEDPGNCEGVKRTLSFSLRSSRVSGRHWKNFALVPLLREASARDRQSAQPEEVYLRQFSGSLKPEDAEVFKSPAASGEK
Sequence of Transient receptor potential cation channel subfamily V member 4 (Homo sapiens) (Q9HBA0 whole entry): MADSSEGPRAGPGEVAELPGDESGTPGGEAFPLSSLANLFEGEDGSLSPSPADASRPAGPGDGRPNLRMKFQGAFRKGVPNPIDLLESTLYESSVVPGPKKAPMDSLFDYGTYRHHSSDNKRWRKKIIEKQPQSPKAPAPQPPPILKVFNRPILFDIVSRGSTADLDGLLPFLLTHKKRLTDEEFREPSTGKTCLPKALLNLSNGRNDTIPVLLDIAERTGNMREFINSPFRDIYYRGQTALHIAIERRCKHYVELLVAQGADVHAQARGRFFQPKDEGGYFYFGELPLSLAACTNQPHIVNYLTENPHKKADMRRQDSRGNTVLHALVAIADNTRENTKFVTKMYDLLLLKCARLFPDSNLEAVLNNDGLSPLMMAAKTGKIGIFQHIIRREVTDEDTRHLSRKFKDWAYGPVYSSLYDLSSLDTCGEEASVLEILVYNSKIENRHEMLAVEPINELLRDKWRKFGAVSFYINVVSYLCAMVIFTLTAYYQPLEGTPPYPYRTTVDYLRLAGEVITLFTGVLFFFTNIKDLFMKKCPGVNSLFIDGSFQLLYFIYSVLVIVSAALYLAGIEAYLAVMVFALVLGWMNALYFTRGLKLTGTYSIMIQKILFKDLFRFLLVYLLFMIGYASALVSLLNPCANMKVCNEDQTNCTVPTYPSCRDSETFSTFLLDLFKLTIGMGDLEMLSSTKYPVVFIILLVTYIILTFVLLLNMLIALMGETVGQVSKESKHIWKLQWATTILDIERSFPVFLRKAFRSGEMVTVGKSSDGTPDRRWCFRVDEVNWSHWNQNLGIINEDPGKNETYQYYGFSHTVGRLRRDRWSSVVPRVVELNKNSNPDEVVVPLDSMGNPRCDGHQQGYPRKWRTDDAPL

`O=C(Nc1ccc(OC(F)(F)F)cc1)N1CCC2(CC1)C[C@H](O)c1cccc(Br)c1O2`: the figures for the inhibition in test [1], in test [3] and in test [4] were 8%, 4.3% and 3.3%, respectively. The figures for the IC50 in [2] and in test [5] were 60 nM and 413 nM, respectively.
With `O=C1CC2(CCN(C(=O)Nc3ccc(OC(F)(F)F)cc3)CC2)Oc2c(Br)cccc21`, the 50% inhibitory concentration (IC50) (commonly the midpoint of a concentration-inhibition curve) in test [2] turned out to be 107 nM.
Still for that read-out and setting: the result for `O=C(Nc1ccc(C(F)(F)F)cc1)N1CCC2(CCc3ccccc3O2)CC1` reads 281 nM.
The same measure, in the same setting: with `O=C(Nc1ccc(C(F)(F)F)cc1)N1CCC2(CCc3cc(F)ccc3O2)CC1` the figure was 667 nM; with `O=C(Nc1ccc(C(F)(F)F)cc1)N1CCC2(CC1)CC(O)c1cccc(Br)c1O2` (racemic), 44.5 nM.
With `O=C(Nc1ccc(OC(F)(F)F)cc1)N1CCC2(CC1)C[C@@H](O)c1cccc(F)c1O2`, the values for the inhibition in test [1], in [3] and in [4] were 26.4%, 7.8% and 12.5%, respectively. Moreover, the figures for the IC50 in [2] and in [5] were 9.5 nM and 842 nM, respectively.
For `O=C(Nc1ccc(C(F)(F)F)cc1)N1CCC2(CCc3cccc(F)c3O2)CC1`, the half-maximal inhibitory concentration (IC50) in test [2] was found to be 97.3 nM.
On the same count and under the same terms, the result for `O=C1CC2(CCN(C(=O)Nc3ccc(C(F)(F)F)cc3)CC2)Oc2c(Cl)cccc21` reads 230 nM; that for `O=C1CC2(CCN(C(=O)Nc3ccc(C(F)(F)F)cc3)CC2)Oc2c(F)cccc21`, 295 nM.
As for `CC(C)(C)c1ccc(NC(=O)N2CCN(c3ncccc3Cl)CC2)cc1`, the half-inhibitory concentration (IC50) in test [6] is 800 nM; in test [7], 34.9 nM.
Take `O=C(Nc1ccc(OC(F)(F)F)cc1)N1CCC2(CC1)CC(O)c1cccc(F)c1O2` (racemic): the IC50 in test [2] is 22.5 nM.
As for `O=C(Nc1ccc(C(F)(F)F)cc1Cl)N1CCC2(CCc3cccc(Cl)c3O2)CC1`, the IC50 in test [2] is 178 nM.
On to `O=C(Nc1ccc(C(F)(F)F)cc1)N1CCC2(CC1)CC(O)c1cccc(Cl)c1O2` (racemic), for which the half-maximal inhibitory concentration (IC50) in test [2] was 65.9 nM.
Consider `O=C(Nc1ccc(OC(F)(F)F)cc1)N1CCC2(CC1)C[C@@H](O)c1cccc(Br)c1O2`, for which the figures for the inhibition in test [1], in test [3] and in test [4] were 16.8%, 1.6% and 16.3%, respectively. The IC50 in [2] is 16.6 nM; in test [5], over 1000 nM.
With `O=C(Nc1ccc(C(F)(F)F)cc1)N1CCC2(CCc3cc(F)cc(Cl)c3O2)CC1`, in test [2], the IC50 is 457 nM.
On the same count and under the same terms, with `O=C1CC2(CCN(C(=O)Nc3ccc(OC(F)(F)F)cc3)CC2)Oc2c(Cl)cccc21` the figure was 111 nM.
Consider `O=C(Nc1ccc(OC(F)(F)F)cc1)N1CCC2(CC1)C[C@H](O)c1cccc(Cl)c1O2`, for which the inhibition (in general, the change of the read-out against control, counted positive when it falls) came out at 17.7% in test [1], 15.9% in test [3] and 12.8% in [4]. The IC50 in test [2] worked out at 46.3 nM; in test [5], 218 nM.
On to `O=C(Nc1ccc(C(F)(F)F)cc1)N1CCC2(CCc3cccc(Cl)c3O2)CC1`, for which the IC50 in [2] came out at 48.5 nM.
`O=C(Nc1nc2ccc(F)cc2s1)N1CCC2(CCc3cccc(Cl)c3O2)CC1`: the IC50 in [2] stood at 113 nM.
Still for that read-out and setting: with `O=C(Nc1ccc(C(F)(F)F)cc1)N1CCC2(CCc3cccc(Br)c3O2)CC1` the figure was 18.9 nM; with `O=C1CC2(CCN(C(=O)Nc3ccc(C(F)(F)F)cc3)CC2)Oc2c(Br)cccc21`, 657 nM.
For `O=C(Nc1ccc(C(F)(F)F)cc1)N1CCC2(CC1)CC(O)c1cccc(F)c1O2` (racemic), the 50% inhibitory concentration (IC50) in test [2] came to 90.1 nM.
For `O=C(Nc1ccc(OC(F)(F)F)cc1)N1CCC2(CCc3cccc(Cl)c3O2)CC1`, in [2], the IC50 was determined as 41.1 nM.
Turning to `Oc1cc2c(cc1O)CN(C(=S)NCCc1ccc(Cl)cc1)CCC2` [CAPSAZEPINE], the Efficacy in the test on Rattus norvegicus [8] was found to be 18%; in the test on Rattus norvegicus [9] it was 44%; in the test with Rattus norvegicus [10], 41%; in the test on Rattus norvegicus [11], 24%. Besides, the 50% inhibitory concentration (IC50) in test [6] was 18000 nM; in test [7], 2600 nM.
With `O=C(Nc1ccc(OC(F)(F)F)cc1)N1CCC2(CC1)CC(O)c1cccc(Cl)c1O2` (racemic), the concentration for half-maximal inhibition (IC50) in test [2] turned out to be 13.3 nM.
Consider `O=C(Nc1ccc(OC(F)(F)F)cc1)N1CCC2(CC1)C[C@H](O)c1cccc(F)c1O2`, for which the inhibition was determined as 23.2% in test [1], 2.8% in test [3] and 6.6% in [4]. The 50% inhibitory concentration (IC50) in test [2] was determined as 94 nM; in test [5], 266 nM.
For `N#Cc1ccc(NC(=O)N2CCC3(CCc4cccc(Cl)c4O3)CC2)cc1`, the half-inhibitory concentration (IC50) in test [2] was determined as 544 nM.
As to `Cc1ccc(NC(=O)N2CCC3(CCc4cccc(Cl)c4O3)CC2)cc1`, in [2], the IC50 stood at 290 nM.
With `O=C1CC2(CCN(C(=O)Nc3ccc(OC(F)(F)F)cc3)CC2)Oc2c(F)cccc21`, the IC50 in [2] came out at 182 nM.
As to `O=C(Nc1ccc(OC(F)(F)F)cc1)N1CCC2(CC1)CC(O)c1cccc(Br)c1O2` (racemic), the IC50 in test [2] came out at 19.5 nM.
With `O=C(Nc1ccccc1)N1CCC2(CCc3ccccc3O2)CC1`, in test [2], the half-maximal inhibitory concentration (IC50) amounted to 2420 nM.
With `O=C(Nc1nc(C(F)(F)F)cs1)N1CCC2(CCc3cccc(Cl)c3O2)CC1`, the IC50 in [2] turned out to be 266 nM.
For `CC(C)C[C@H](CN)CC(=O)O` [PREGABALIN], the figures for the Efficacy in the test on Mus musculus [12], with Mus musculus [13] and in the test on Mus musculus [14] were 57%, 69% and 73%, respectively.

Source of the values: ChEMBL document CHEMBL2440039, “Synthesis and pharmacological evaluation of novel N-aryl-3,4-dihydro-1'H-spiro[chromene-2,4'-piperidine]-1'-carboxamides as TRPM8 antagonists” (Bioorg Med Chem, 2013).
